PG9 Ab binder: binders of HIV-1 gp120 antibody PG9, primary screen, biochemical, TR-FRET | HIV-1 gp120 / PG9 antibody interaction | TR-FRET gp120-PG9 antibody binding | inhibition, % at 6.7 µM | 0.43% of 360,000 active; in the data active = inhibition above about 8.5%
NR2E3 ag-1: NR2E3 agonists in two-hybrid cells, primary screen, cell-based, luminescence, CHO-S, Gal4-NCOR/VP16-NR2E3; luciferase; inhibition of corepressor binding, % at 3.98 µM; 0.35% of 360,000 active; AID 602229, 2012;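 active = inhibition above the mean of all tested compounds plus 3 SD, cut at about 70% in these data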;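 also: 0% = DMSO with NR2E3 transfected cells and 100% = cells lacking NR2E3 construct; higher means lower luciferase signal from less NR2E3 corepressor binding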
NR2E3 ag-2: inhibitors of NR2E3-RetCOR corepressor binding, primary screen, NR2E3 agonist project, biochemical, TR-FRET, GST-NR2E3, biotin-RetCOR | Photoreceptor-specific nuclear receptor (Homo sapiens), Q9Y5X4 | 1536-well | inhibition of corepressor binding, % at 4.78 µM | 0.12% of 320,000 active;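 active = percent inhibition above the cutoff of mean plus 3 SD of all tested compounds, set per screening campaign, cut at about 20% in these data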;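 also: 0% = DMSO wells and 100% = biotin wells as full block of FRET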
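Material: NR2E3–RetCOR corepressor complex / Amount: 1.35 nM GST-NR2E3 / Medium: Tris pH 7.5 / Compound: single nominal compound dose of 4.8 µM / Incubation: 5 h at 4 °C / Technique: TR-FRET, Eu(K)-anti-GST donor, streptavidin-D2 acceptor, ex 340, em 617/671 nm / Read-out basis: percent loss of FRET ratio relative to control wells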
NR1D1 modulator: modulators of Rev-erb alpha DNA binding, primary screen, biochemical, FITC-DNA, fluorescence polarization, uHTS; Nuclear receptor subfamily 1 group D member 1 (Homo sapiens), P20393; Rev-erbα–FITC-DNA binding, 90 min; activity, % at 10 µM; 0.79% of 370,000 active; AID 1259318, 2017;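 active = activity above about 14%, limit read from the data; passing the limit was not always enough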;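 also: 0% = DMSO wells with 35 nM protein and 100% = DMSO wells with 750 nM protein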
Target sequence (P20393 whole entry, looked up): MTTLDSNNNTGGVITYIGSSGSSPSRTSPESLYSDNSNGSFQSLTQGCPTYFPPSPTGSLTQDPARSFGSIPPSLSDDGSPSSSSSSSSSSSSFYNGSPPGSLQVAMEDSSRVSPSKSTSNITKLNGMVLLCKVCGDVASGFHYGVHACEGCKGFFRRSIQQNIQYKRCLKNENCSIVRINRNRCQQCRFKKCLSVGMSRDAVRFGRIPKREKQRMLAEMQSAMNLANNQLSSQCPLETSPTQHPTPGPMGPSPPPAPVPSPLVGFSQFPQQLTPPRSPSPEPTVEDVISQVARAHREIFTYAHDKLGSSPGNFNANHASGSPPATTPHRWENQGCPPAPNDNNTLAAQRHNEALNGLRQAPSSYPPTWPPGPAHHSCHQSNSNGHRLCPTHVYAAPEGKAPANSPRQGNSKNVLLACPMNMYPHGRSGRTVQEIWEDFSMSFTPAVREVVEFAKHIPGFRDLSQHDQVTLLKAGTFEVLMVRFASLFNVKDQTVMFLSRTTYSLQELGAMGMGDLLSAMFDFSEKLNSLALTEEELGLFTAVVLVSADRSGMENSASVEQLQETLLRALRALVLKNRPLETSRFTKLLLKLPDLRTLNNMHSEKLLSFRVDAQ
NR1D1 mod conf: modulators of Rev-erb alpha DNA binding, confirmation, biochemical, FITC-DNA, fluorescence polarization, single point | shares compounds with NR1D1 modulator | 90 min | activation, % at 25 µM | 61% of 3,000 active;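 active = activation at or above a set limit, or at least 3 SD above the negative control mean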;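 also: 0% = 35 nM protein with DMSO and 100% = 750 nM protein high control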
RORg DNA counter: modulation of RORgamma DNA binding, dose response, counter-screen for Rev-erb alpha modulator project, biochemical, fluorescence polarization, FITC-DNA. shares compounds with NR1D1 modulator. purified RORgamma protein-FITC-DNA binding. IC50, µM. 8% of 910 active. AID 1259320, 2017;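 active = Compounds whose fitted half-maximal concentration for disrupting protein-DNA binding is below 10 micromolar; the record names Rev-erb in its text, so the target is in doubt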
The depositor's hits bear a star; / = no result shown. Only some compounds are listed: those with a hit (about 1.5% of all), similar ones and a draw of the others.

SMILES	PG9 Ab binder	NR2E3 ag-1	NR2E3 ag-2	NR1D1 modulator	NR1D1 mod conf	others
CC(Sc1nnc(NC2CC2)s1)C(=O)Nc1ccc(N2CCOCC2)cc1 (stereo not given)	-4	25	/	-2	/
CN[C@H]1C[C@H]2c3cc(-c4ccc5c(c4)OCO5)ccc3CCN2C[C@H]1[C@H](C)O	/	/	/	-4	/
CCOC(=O)c1sc(Nc2nc(C)cc(OC)n2)nc1C	2	7	-3	15*	6
CCc1cc2cc3c(cc2nc1SCC(=O)Nc1c[nH]c(=O)[nH]c1=O)OCO3	1	-6	6	187*	172*	RORg DNA counter=>40
CCOC(=O)c1sc(NC(=S)NC(=O)c2ccc(OC)cc2)nc1C	0	-31	-3	83*	65*	RORg DNA counter=>40
COc1ccc(S[C@]2(C(=O)N3CCN(c4ncccn4)CC3)CC(=O)N(c3ccccc3)[C@@H]2c2ccc(OC)cc2)cc1	/	/	/	3	/
CCOCC(=O)Nc1c(C(=O)Nc2ccccc2OC)oc2ccccc12	1	4	-2	47*	39*
O=C(CSc1nnc(-c2ccccc2O)o1)Oc1ccc(OCc2ccccc2)cc1	8	4	-1	36*	5
CS(=O)(=O)c1ccc2nc(NC(=O)c3cc([N+](=O)[O-])cc([N+](=O)[O-])c3)sc2c1	-1	6	1	5	/
COc1ccc2oc(C(=O)Nc3nc4ccc(S(C)(=O)=O)cc4s3)c(C)c2c1	-1	9	-3	31*	0
Cc1nc(N2CCN(C(=O)C3CCCCC3)CC2)c2c3c(sc2n1)CCCC3	/	/	/	-1	/
CN(Cc1cn(Cc2ccccc2)nn1)S(=O)(=O)c1ccccc1Br	/	/	/	-5	/
O=C(NC1=N[C@@]2(C=C3CCCCC3n3c(=O)n(-c4ccccc4)c(=O)n32)CN1Cc1ccccc1)c1ccccc1 (stereo not given in full)	/	/	/	2	/
COc1ccc2cc(CCN3C(=O)c4ccccc4C3=O)c(=O)[nH]c2c1	1	-3	2	28*	20*
C=CCN(C)C(C#CCCCC)c1ccccc1 (stereo not given)	/	/	/	1	/
COC(=O)CCCn1cc(CN2CC=CS2(=O)=O)nn1	/	/	/	2	/
COc1cc(C(=O)Nc2nc3ccc(S(C)(=O)=O)cc3s2)cc(OC)c1C	3	-32	4	21*	10
O[C@H](COc1cc(F)cc(F)c1)CN1CCC(C(O)(c2ccccc2)c2ccccc2)CC1	/	/	/	-1	/
CCCCn1c(SCC(=O)Nc2cc(C)on2)nc2ccsc2c1=O	-3	8	1	45*	27*
CCCCCCCCN1C(=O)[C@@H](CC(=O)NCc2cccs2)C[C@@]2(C(=O)OC)C1=C[C@H](C(C)C)O[C@@H]2C1CC1	/	/	/	2	/
O=C(CCCCn1c(=O)[nH]c2ccsc2c1=O)NCc1ccc2c(c1)OCO2	0	0	1	4	/
CCOC(=O)c1sc(Nc2ccccc2)nc1C	-1	-124	1	2	/
C[C@@H]1CN([C@@H](C)CO)C(=O)CCCn2cc(nn2)CO[C@H]1CN(C)C(=O)Nc1cccc(Oc2ccccn2)c1	2	/	/	14	/
Cc1ccc2c(c1)sc(=NC(=O)C1CC1)n2C	3	-128	1	-2	/
Cc1ccc(C)c2nc(SCC(=O)N3CCCc4ccccc43)c(C#N)cc12	-1	15	-4	61*	72*	RORg DNA counter=>40
SMILES	PG9 Ab binder	NR2E3 ag-1	NR2E3 ag-2	NR1D1 modulator	NR1D1 mod conf	others
CCOC(=O)c1c(NC(=O)c2ccc(S(=O)(=O)N3CCOCC3)cc2)sc2c1CC(C)(C)NC2(C)C	1	-26	1	42*	8
COc1nc(OC)nc(N2CCC(C(=O)N(C)Cc3ccco3)CC2)n1	/	/	/	4	/
Cc1cc(NC(=O)C(C)Sc2nc(-c3cccs3)nc3ccccc23)no1 (stereo not given)	5	-14	/	42*	13
CCOC(=O)[C@@]12CCC3=C1N(CCC3)C(=O)[C@H](CC(=O)NCCCOC)C2	/	/	/	0	/
Nc1[nH]c(C(=O)c2ccccc2)c(-c2cccc3ccccc23)c1C(=O)c1ccc(Br)cc1	2	/	/	-6	/
Cc1ccc(-n2c(SCC(=O)Nc3cccc(C)c3)nc3c(oc4ccccc43)c2=O)cc1	-1	/	-1	79*	125*	RORg DNA counter=>40
CCCCC(=O)Nc1ccc(C(=O)NCC2COc3ccccc3O2)cc1 (stereo not given)	/	/	/	-3	/
C=CCn1c(=O)c(C(=O)NCCc2ccc(Cl)cc2)c(O)c2cc(OC)c(OC)cc21	0	-37	-2	29*	4
CCc1nc(Nc2ccccc2OC)c2oc3ccccc3c2n1	-2	-24	1	-1	/
CCCCCc1nc2c(c(=O)c3ccccc3n2C)c(=O)n1Cc1ccc(OC)cc1	1	-12	0	67*	34*	RORg DNA counter=>40
O[C@@H]1[C@@H](O)[C@H](n2c3ccc(Cl)cc3c3ccc4c5cc(Cl)ccc5[nH]c4c32)OC[C@H]1O	/	/	/	2	/
COc1ccc(-c2cc(C(F)(F)F)c(C#N)c(SCC(=O)Nc3nc(C)co3)n2)cc1	/	3	4	47*	43*	RORg DNA counter=>40
O=[N+]([O-])c1ccc(N(c2ccccc2)c2ccccc2)cc1	6	3	3	44*	35*	RORg DNA counter=>40
O=C(NCCC(c1ccccc1)c1ccccc1)c1cnc2sccn2c1=O	4	-16	0	26*	17
Cc1cc2oc(=O)cc(-c3ccccc3)c2c(C)c1-c1ccc(O)cc1	-1	2	/	17*	2
O=C1c2ccccc2C(=O)N1CCC#Cc1ccc2cc(CCCO)oc(=O)c2c1	1	29	/	16*	0
Cc1cc(C)c2c(n1)nn1c(N3CCN(c4ccccc4C)CC3)cc(C)nc21	3	-21	-3	71*	26*
O=C1CCC[C@H]2C[C@H](NCc3ccc(F)cc3F)CC[C@]23CCCN13	/	/	/	-3	/
CCCCc1c(-c2ccccc2OC)ncn1CCc1ccccc1OC	0	28	/	9	/
COC(=O)c1c(NC(=O)c2ccc(N(C)S(=O)(=O)c3ccc(C)cc3)cc2)sc2c1CCCC2	-1	7	-2	34*	15
CCOc1ccc(-c2nnn(CC(=O)c3cc(OC)ccc3OC)n2)cc1	-2	-14	2	19*	5
CC(=O)c1ccc(NC(=O)c2cn(-c3ccccc3)nc2-c2ccncc2)cc1	1	14	2	2	/
COC(CNC(=O)[C@H](Cc1ccccc1)NC(C)(C)C(=O)NC1CCCCC1)OC	/	/	/	3	/
Cc1nnc(NC(=O)c2sc3ccccc3c2Cl)s1	4	-185	3	4	/
C[n+]1cc(C(=O)N2CCCCC2)ccc1/C=C/c1c[nH]c2ccccc12	-10	-1	-1	75*	58*	RORg DNA counter=>40
